# Most compounds without a hit are left out; they make up all but 3.7% or so of the library.
# Furin inhibitor – inhibitors of human furin; P09958; purified furin, fluorogenic substrate cleavage; inhibition, % at 20 µM or 30 µM; 220,000 tested, 0.061% active; in the data active means inhibition above about 25%
# Target sequence (P09958 108-714 limits assumed): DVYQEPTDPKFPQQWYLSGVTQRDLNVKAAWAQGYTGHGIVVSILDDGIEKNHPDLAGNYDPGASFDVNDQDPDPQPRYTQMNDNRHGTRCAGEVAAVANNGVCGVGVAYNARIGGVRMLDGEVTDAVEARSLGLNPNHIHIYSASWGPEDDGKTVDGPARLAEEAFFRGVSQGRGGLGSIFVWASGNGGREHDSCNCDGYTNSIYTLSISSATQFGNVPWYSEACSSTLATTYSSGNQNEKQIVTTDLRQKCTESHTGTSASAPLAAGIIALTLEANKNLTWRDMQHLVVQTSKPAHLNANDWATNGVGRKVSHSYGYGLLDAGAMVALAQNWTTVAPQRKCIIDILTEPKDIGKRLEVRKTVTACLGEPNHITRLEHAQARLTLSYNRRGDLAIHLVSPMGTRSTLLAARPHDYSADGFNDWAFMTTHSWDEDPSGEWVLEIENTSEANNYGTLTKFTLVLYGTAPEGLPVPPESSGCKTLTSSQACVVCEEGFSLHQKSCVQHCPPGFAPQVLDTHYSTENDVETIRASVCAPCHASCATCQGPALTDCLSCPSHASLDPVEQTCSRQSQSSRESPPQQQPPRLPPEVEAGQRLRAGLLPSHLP
# NPY2 pot ag – potentiates or activates human NPY-Y2 receptor. P49146. cells expressing NPY-Y2, potentiator/agonist read-out. activation, % at 3.6 µM. 220,000 tested, 0.45% active. AID 1359; in the data active means activation above about 27%;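 further: cells stimulated with NPY near EC25 plus isoproterenol at EC100; 0% = vehicle plus submaximal agonist and 100% = vehicle plus saturating agonist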
# KCC2 mod – modulators of human KCC2 chloride dependent transport. KCC2 cells, thallium flux FluoZin-2 fluorescence. AID 1456. 190,000 tested, 2.2% active. B-score of Tl+ flux slope (higher = more flux/activation; lower = inhibition) at 10 µM. Q9H2X9;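 active means thallium flux slope and its plate-corrected score both differing from the plate sample mean at a set confidence after two filtering rounds, in either direction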;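 further: slope of fluorescence scaled to starting intensity during 10 to 20 s after thallium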
# NPY Y1 blocker – NPY-Y1 (human) receptor antagonism; HEK293-CNG Y1 cells, membrane potential fluorescence; NPY at EC95, then isoproterenol; inhibition, % at 3.6 µM; 200,000 tested, 1% active; AID 1040;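 active means inhibition above the campaign mean inhibition of all tested compounds plus 3 SD, cut at about 20% in these data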;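 further: 0% = DMSO wells given NPY plus isoproterenol and 100% = isoproterenol alone without NPY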
#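 System: HEK293 cells with Y1 receptor plus CNG channel / Probe or stimulus: NPY 25 nM then isoproterenol 1 µM plus Ro 20-1724 25 µM / Compound: one concentration, 3.6 µM, in 0.4% DMSO / Schedule: compound incubation 1 h at room temperature, readout 45 min post-stimulation / Measured by: membrane potential fluorescence / Read-out: % inhibition of NPY effect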
# NPY Y2 blocker – NPY-Y2 (human) receptor antagonism; P49146; NPY-Y2 expressing cells, antagonist mode; inhibition, % at 2.7 µM; 140,000 tested, 0.99% active;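 further: 0% = vehicle with agonist challenge and 100% = reference antagonist with challenge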
# NPY-Y1 PAM-ag – potentiators or agonists of human neuropeptide Y receptor Y1; P25929; NPY-Y1 expressing cells, potentiator/agonist activation; activation, % at 3.6 µM; 220,000 tested, 0.37% active; AID 1304; in the data active means activation above about 33%, passing the limit was not always enough;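 further: cells stimulated with NPY at EC10 then isoproterenol at EC100; 0% = low agonist plus stimulus and 100% = saturating agonist plus stimulus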
# NPY1 antag conf – human NPY-Y1 antagonism, confirmation. HEK293-CNG NPY-Y1, membrane potential fluorescence, cAMP; NPY challenge against isoproterenol-raised cAMP. shares compounds with NPY Y1 blocker. AID 1254. inhibition, % at 3.6 µM. 1,200 tested, 21% active; in the data active means inhibition above about 20%;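 further: 0% = vehicle with agonist plus stimulus and 100% = stimulus alone without agonist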
# NPY2 antag ctr – human NPY-Y2 antagonism in NPY-Y1 counter-screen; shares compounds with NPY Y1 blocker; HEK293 NPY-Y2 CNG membrane potential fluorescence; cells given NPY, then isoproterenol; inhibition, % at 3.6 µM; 1,200 tested, 28% active;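 further: 0% = DMSO with agonist challenge and 100% = reference antagonist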
# Starred values were filed as active, the others as inactive; x = no result given. Unless noted, no stated cut-off is given here; in the data, active means inhibition above about 17%; inactive means the rest.
SMILES,Furin inhibitor,NPY2 pot ag,KCC2 mod,NPY Y1 blocker,NPY Y2 blocker,NPY-Y1 PAM-ag,NPY1 antag conf,NPY2 antag ctr
Cc1[nH][nH]c(=O)c1C=NCc1ccc(Cl)cc1,-12,-6,-0.17,-3,x,11,x,x
Cc1ccc(S(=O)(=O)/N=c2\ccc(Cl)cn2C(F)F)cc1,10,15,0.22,3,x,5,x,x
CCC(=O)NS(=O)(=O)c1cccnc1Nc1ccccc1Cl,-5,-17,1.8,24*,12,-28,22*,19*
Cc1cccc(NC(=O)c2cc(Cl)nc3ccccc23)c1,-23,-58,-0.57,24*,16,-107,8,12
O=C(NC1CCCC1)C(c1ccncc1)N(Cc1ccccc1)C(=O)Cc1cccs1 (configuration not stated),-19,3,-0.0013,21*,8,-7,4,6
CN1CCN(CCCNC(=O)c2ccc(CSCc3cccc(Cl)c3)o2)CC1,-7,1,x,0,2,-6,x,x
O=C(NCc1cccnc1)/C(=C/c1ccc(-c2ccc(Cl)cc2)o1)S(=O)(=O)c1ccccc1,-12,-29,-0.62,25*,13,-35,9,22*
CCCCCC(O)(CCCCC)C(=O)NNc1ccccc1,-21,-2,-0.066,25*,10,9,11,5
COC(=O)Nc1sccc1C(=O)Nc1sccc1C(=O)OC,-18,-13,1,5,1,-24,x,x
C/C(=N\Nc1ccc([N+](=O)[O-])cc1)c1ccc(N)cc1,9,-12,0.04,0,-3,8,x,x
CCNc1c(C(=O)O)ccc2c1C(=O)c1ccccc1C2=O,-7,-6,-1.8,-2,4,-12,x,x
CCOc1ncccc1C(=O)OCC(=O)Nc1ccc(C(N)=O)cc1,-7,-4,-0.17,x,x,-7,x,x
COc1ccccc1OCCCn1c(=O)oc2ccc(C)cc21,-19,-14,0.59,9,2,-20,x,x
C=CCc1c(NCCO)nc(C)[nH]c1=O,-38,20,-0.76,-1,x,4,x,x
CCN(CC)C(=O)/C(=C\c1ccc(Br)cc1)NC(=O)c1ccccc1OC,-8,-5,x,23*,6,-35,13,9
O=[N+]([O-])c1ccc(-c2nc3ccc([N+](=O)[O-])cc3[nH]2)cc1,-7,8,x,-6,-1,-9,x,x
Cc1cccc(C(=O)Nc2cccc(OC(=O)c3cccc(C)c3)c2)c1,-6,-24,x,27*,17,-3,17,11
Brc1ccc(-c2noc(COc3ccc4ccccc4c3)n2)o1,-7,-49,0.17,29*,14,-70,17,10
Cc1ccc(NC(=S)N(CCN(C)C)Cc2cc3cc(C)cc(C)c3[nH]c2=O)cc1,-5,-11,0.62,25*,7,-11,1,8
COC(=O)Cn1c2ccc(F)cc2c2nc(C)sc21,-19,2,0.11,2,2,-4,x,x
C=C(C)COc1ccc(-c2[nH]ncc2-c2ccc(OC)cc2)c(O)c1,-3,-3,0.98,x,x,35,x,x
O=C(c1ccc(S(=O)(=O)N2CCOCC2)cc1)N(c1cccc(Cl)c1)C1C=CS(=O)(=O)C1 (configuration not stated),-26,6,-0.65,6,x,11,x,x
COc1ccc(C(=O)NC(=S)Nc2ccc(CN3CCOCC3)cc2)cc1OC,-13,-41,0.41,x,x,-6,x,x
COc1ccc2c(c1)C(C)=CC(C)(C)N2C(=O)CSc1nnc(-c2ccc(C)cc2)o1,-22,-36,-0.66,23*,16,-46,12,11
CCOC(=O)Nc1nc(-c2ccccc2)c(C(=O)c2ccccc2)s1,-8,-18,-0.88,36*,16,-20,5,21*
SMILES,Furin inhibitor,NPY2 pot ag,KCC2 mod,NPY Y1 blocker,NPY Y2 blocker,NPY-Y1 PAM-ag,NPY1 antag conf,NPY2 antag ctr
COc1ccc(C(=O)C2CCCN(Cc3cccn3-c3ccc(Cl)cn3)C2)c(OC)c1 (configuration not stated),-11,7,-0.16,50*,x,-26,29*,31*
Cc1cccc(C)c1NC(=O)c1c(C)nn(-c2ccccc2)c1Cl,-17,11,0.0009,32*,2,-1,5,2
CCn1cc(C(=O)OCC(=O)OC2CC(C)CCC2C(C)C)c(=O)c2ccc(C)nc21 (configuration not stated),-10,-1,x,21*,4,-22,11,8
COc1ccc(COCC(O)CN(Cc2ccccc2)C(C)C)cc1OC (configuration not stated),-23,4,0.4,2,x,3,x,x
CCCCNc1nc2ccccc2n1CC(=O)N1CCc2ccccc2C1,-11,-9,-1.3,23*,15,-33,9,9
CC1CCN(CC(=O)Nc2cccc(C(=O)Nc3cccc(C(F)(F)F)c3)c2)CC1,-5,-5,1.2,3,1,-15,x,x
COc1ccc2nc(SC(C(=O)c3ccccc3)c3ccccc3)nc(C)c2c1 (configuration not stated),-4,-30,1,40*,15,-46,27*,35*
CCOC(=O)C(=CNc1ccc(C(F)(F)F)cc1)C(=O)OCC,-21,-7,-1.2,x,x,-17,x,x
O=C(Cc1ccccc1)N1CCc2ccccc21,-12,-13,x,4,4,-10,x,x
CCOC(=O)c1sc(N(Cc2ccccc2)C(=O)COC(=O)c2ccccc2O)nc1C,-9,-4,-1.8,20*,13,-45,16,8
Cc1nc(-c2nnc(SCC(=O)Nc3cc(Cl)cc(Cl)c3)n2C)cs1,-26,-3,-0.32,x,x,2,x,x
O=S1(=O)CCN2C=Nc3sc4c(c3C2=N1)CCCC4,-23,-5,x,0,5,-8,x,x
CC1CCCCC1NC(=O)CN1C(=O)NC(Cc2ccccc2)(Cc2ccccc2)C1=O (configuration not stated),-4,-25,-1.4,24*,16,-37,31*,28*
O=C(Nc1ccc2c(c1)OCO2)C1CCN(C(=O)c2ccc(Br)cc2)CC1,-15,-20,0.55,33*,x,-8,11,9
CCN(CC)CCn1c(SCC(=O)Nc2ccc(F)cc2)nc2c(sc3ccccc32)c1=O,-14,-25,-0.78,35*,x,-55,15,29*

# Source: PubChem (several laboratories)
